The test system of one data set is Hepatitis C virus. As to the kind of experiment: Antiviral activity against HCV Con1 in eplicon cells after 3 days by RT-PCR analysis. Format: functional, organism-based, Hepacivirus hominis. Conditions: isolate Con1, 72 h. Summed up: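 HCV 1b-Con1 replicon cells seeded at 5000 cells/well one day before treatment; inhibitor in DMSO added as 10 serial twofold dilutions in duplicate (final 0.5% DMSO, 5% FBS). Harvested 3 days post dosing; replicon RNA quantified by real-time RT-PCR (Taqman), GAPDH RNA as endogenous control; EC50 calculated.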

The nature of data set [1]: Irreversible inhibition of HCV1b NS5B delta21 polymerase by radiolabeled nucleotide incorporation assay. Set-up: species or system Hepatitis C virus subtype 1b.
Data set [2] is described as follows: Plasma protein binding in human. Format: ADME, cell-free. Conditions: read-out: PPB (converted).
Data set [3] is described as follows: Plasma protein binding in cynomolgus monkey. As to conditions: read-out: PPB (converted). Format: ADME, cell-free, Macaca fascicularis.
Data set [4] is described as follows: Plasma protein binding in beagle dog. Format: ADME, cell-free, Canis lupus familiaris. Conditions: read-out: PPB (converted).
Data set [5] in a line: Plasma protein binding in Sprague-Dawley rat. Conditions: read-out: PPB (converted). Format: ADME, cell-free.
Data set [6] in a line: Ratio of drug uptake in brain to plasma of Sprague-Dawley rat at 10 mg/kg, po. Conditions: read-out: BPR. Format: ADME, organism-based. More on the design: dose 10 mg/kg, route oral. The gist of the method: (§1)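 Crystalline sodium salt given orally at 10 mg/kg to fasted male Sprague Dawley rats. Liver and brain uptake were measured and reported as the mean tissue-to-plasma ratio.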

Data set [7] is described as follows: Ratio of drug uptake in liver to plasma of Sprague-Dawley rat at 10 mg/kg, po. Format: ADME, organism-based. Set-up: dose 10 mg/kg, route oral. Summed up:
as §1

The nature of data set [8]: Volume of distribution at steady state in beagle dog. Format: ADME, organism-based, Canis lupus familiaris. Conditions: in vivo, read-out: Vdss. Summed up: (§2)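 The compound was given as a crystalline sodium salt. Pharmacokinetics were studied in Sprague Dawley rats, Cynomolgus monkeys and Beagle dogs after oral (PO) and IV dosing. Oral exposure was read as AUC, and the oral dose was 3 mpk in monkeys and dogs. Volume of distribution was taken at steady state.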

Data set [9] can be described thus: Volume of distribution at steady state in cynomolgus monkey. Format: ADME, organism-based, Macaca fascicularis. As to conditions: in vivo, read-out: Vdss. The gist of the method:
as §2

Data set [10] can be described thus: Volume of distribution at steady state in Sprague-Dawley rat. Conditions: in vivo, read-out: Vdss. Format: ADME, organism-based. The gist of the method:
as §2

Data set [11] is described as follows: Clearance in beagle dog. Format: ADME, organism-based, Canis lupus familiaris. As to conditions: in vivo.
Data set [12] is described as follows: Half life in iv dosed beagle dog. Format: ADME, organism-based, Canis lupus familiaris. As to conditions: in vivo.
Data set [13] is described as follows: Oral bioavailability in beagle dog at 3 mg/kg. Format: ADME, organism-based, Canis lupus familiaris. Conditions: in vivo. The gist of the method: as §2
Data set [14] is described as follows: AUC in beagle dog at 3 mg/kg, po. Format: ADME, organism-based, Canis lupus familiaris. Set-up: dose 3 mg/kg, route oral. As to conditions: plasma. The gist of the method:
(§3)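 Given orally as crystalline sodium salt; plasma AUC determined in Sprague Dawley rats (10 mpk), Cynomolgus monkeys (3 mpk) or Beagle dogs (3 mpk).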

A short description of data set [15]: Clearance in cynomolgus monkey. Format: ADME, organism-based, Macaca fascicularis. Conditions: in vivo.
Data set [16] is described as follows: Half life in iv dosed cynomolgus monkey. As to conditions: in vivo. Format: ADME, organism-based, Macaca fascicularis.
Data set [17] is described as follows: Oral bioavailability in cynomolgus monkey at 3 mg/kg. Format: ADME, organism-based, Macaca fascicularis. Conditions: in vivo. Summed up:
as §2

A short description of data set [18]: AUC in cynomolgus monkey at 3 mg/kg, po. Format: ADME, organism-based, Macaca fascicularis. More on the design: dose 3 mg/kg, route oral. As to conditions: plasma. The gist of the method: as §3
The nature of data set [19]: Half life in iv dosed Sprague-Dawley rat. Format: ADME, organism-based. Conditions: in vivo.
Data set [20] can be described thus: Oral bioavailability in Sprague-Dawley rat at 10 mg/kg. Format: ADME, organism-based. As to conditions: in vivo.
A short description of data set [21]: Clearance in Sprague-Dawley rat. Format: ADME, organism-based. As to conditions: in vivo.
Data set [22] in a line: AUC in Sprague-Dawley rat at 10 mg/kg, po. More on the design: dose 10 mg/kg, route oral. Conditions: plasma. Format: ADME, organism-based. The gist of the method:
as §3

A further data set relates to Enterovirus C. As to the kind of experiment: Inhibition of Poliovirus RNA-dependent RNA polymerase.
Data set [23] has as its system Human immunodeficiency virus. Put plainly: Inhibition of HIV RNA-dependent DNA polymerase.
Data set [24] concerns Hepacivirus hominis. As to the kind of experiment: Inhibition of HCV NS3 helicase.
The subject of data set [25] is Hepacivirus hominis. Put plainly: Inhibition of HCV NS3 protease.

The values that follow come from ChEMBL document CHEMBL3091412, “Discovery of an irreversible HCV NS5B polymerase inhibitor” (Bioorg Med Chem Lett, 2013).

The source made the active and inactive calls. The rule behind the calls is not given here. A value given as a limit tells only on which side of the number the result lay.

Consider `Cc1ccc2nc(Cl)c(Cn3c(C(=O)O)c(-c4ccc[nH]c4=O)c4cc(C)c(F)cc43)cc2c1`, for which the EC50 with Hepatitis C virus worked out at 25 nM. The molecule further registered an IC50 in data set [1] of 20 nM.
`Cc1cc2c(-c3ccc[nH]c3=O)c(C(=O)O)n(Cc3cc4ccc(F)cc4nc3Cl)c2cc1F`: the EC50 in the data set with Hepatitis C virus was determined as 20 nM. In [1], half-maximal inhibition (IC50) required 20 nM.
With `Cc1cc2c(-c3ccc[nH]c3=O)c(C(=O)O)n(Cc3ccc(Cl)nc3)c2cc1F`, the EC50 in the data set with Hepatitis C virus was over 1000 nM. For the same molecule, 9 nM corresponded to half-maximal inhibition in [1] (IC50).
Turning to `Cc1cc2c(-c3ccc[nH]c3=O)c(C(=O)[O-])n(Cc3cc4ccccc4nc3Cl)c2cc1F.[Na+]`, the fraction unbound is 0.003 in data set [2], 0.005 in [3], 0.004 in [4] and 0.002 in data set [5]. Further, the results for the Kp in data set [6] and in [7] were under 0.01 and 0.4, respectively. Further, the Vd in data set [8] amounted to 1.7 L/kg; in [9] it was 1.2 L/kg; in data set [10] it was 0.3 L/kg. Moreover, the figures for the clearance in data set [11], in data set [15] and in data set [21] were 13 mL/min/kg, 3.5 mL/min/kg and 1.5 mL/min/kg, respectively. In addition, the half-life in [12] was 2 h; in data set [16], 5 h; in [19], 7 h. Further, the bioavailability in data set [13] is 38%; in [17], 38%; in data set [20], 14%. Besides, the AUC came out at 3.2 µM·h in data set [14], 11.5 µM·h in data set [18] and 35 µM·h in [22].
Molecule `Cc1cc2c(-c3ccc[nH]c3=O)c(C(=O)O)n(Cc3cc4cc(F)c(F)cc4nc3Cl)c2cc1F` gave an EC50 with Hepatitis C virus of 30 nM. In data set [1], the half-inhibitory concentration (IC50) stood at 10 nM.
As to `Cc1cc2c(-c3ccc[nH]c3=O)c(C(=O)O)n(Cc3c(Cl)nc4ccccc4c3Cl)c2cc1F`, in the data set on Hepatitis C virus, the EC50 was over 1000 nM. In data set [1], the concentration for half-maximal inhibition (IC50) amounted to 60 nM.
For `Cc1cc2c(-c3ccc[nH]c3=O)c(C(=O)O)n(Cc3cc4ccccc4nc3Cl)c2cc1F`, the inhibition entry (with Enterovirus C; in data set [23]; with Hepacivirus hominis [24]; in the data set with Hepacivirus hominis [25]) was “inactive” throughout.
`COc1ccc2cc(Cn3c(C(=O)O)c(-c4ccc[nH]c4=O)c4cc(C)c(F)cc43)c(Cl)nc2c1` registered an EC50 in the data set on Hepatitis C virus of 10 nM. The IC50 in data set [1] was 6 nM.
The like results for `Cc1cc2c(-c3ccc[nH]c3=O)c(C(=O)O)n(Cc3cnc4ccccc4c3Cl)c2cc1F` were, in that order, 20 nM and 6 nM.
Turning to `Cc1cc2c(-c3ccc[nH]c3=O)c(C(=O)O)n(Cc3cc(F)cnc3Cl)c2cc1F`, in the data set on Hepatitis C virus, the EC50 is 1000 nM. In data set [1], this molecule gave an IC50 of 12 nM.
